# Columns and labels:
# Type in all cases: functional, organism-based
# Mus musculus [1] = experiment: Tested for in vivo weight change against murine P388 Pt-resistant leukemia at the dose of 5.0 mg/kg per injection
# Summary of the method: (§1)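 Leukemia life-span assays used CD2F1 (Balb/c × DBA/2F1) mice weighing 18–22 g. Cells were inoculated IP on day 0, and compounds in 0.9% saline were given IP, dosed by average cage weight. Weight change is the difference in mean group weight between the last and first treatment days.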
# L1210 [2] = experiment: Tested for the ratio of treated and control against solid tumor murine L1210 leukemia 10 mg/kg per injection in experiment 2; T/C; conditions: Mus musculus
# Summary of the method: (§2)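 Murine leukemia life span assay in CD2F1 (Balb/c × DBA/2F1) mice, 18–22 g, randomized, with IP tumor cell inoculation on day 0. Depending on the model, the inoculum was 1 × 10^4 cells with IP dosing on days 3, 7 and 11, or 1 × 10^6 cells with IP dosing on days 1, 5 and 9. Drug was given in 0.9% saline, mg/kg per injection, by average cage weight. Read-outs were median day of death and %T/C. Mice alive 60 days after treatment counted as cured and were excluded.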
# L1210 [3] = experiment: Tested for in vivo weight change against murine L1210 leukemia at the dose of 4.0 mg/kg per injection in experiment 1; conditions: Mus musculus; summary of the method: as §1
# L1210 [4] = experiment: Tested for the ratio of treated and control against solid tumor murine L1210 Pt-resistant leukemia 4.0 mg/kg per injection in experiment 1; T/C; conditions: Mus musculus; summary of the method: as §2
# L1210 [5] = experiment: Tested for the ratio of treated and control against solid tumor murine L1210 Pt-resistant leukemia 6.0 mg/kg per injection; T/C; conditions: Mus musculus; summary of the method: as §2
# L1210 [6] = experiment: Tested for the ratio of treated and control against solid tumor murine L1210 leukemia 4.0 mg/kg per injection in experiment 1; T/C; conditions: Mus musculus; summary of the method: as §2
# Mus musculus [7] = experiment: Tested for the ratio of treated and control against solid tumor murine P388 Pt-resistant leukemia 5.0 mg/kg per injection; T/C; summary of the method: as §2
# Mus musculus [8] = experiment: Tested for in vivo weight change against murine B16 melanoma at the dose of 9.0 mg/kg per injection
# Summary of the method: (§3)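 B6C3F1 (C57BL/6 × C3HF1) mice weighing 18–22 g received trocar tumor fragments SC on day 0. Compounds in 0.9% saline were given IP on a three-injection schedule, dosed by average cage weight. Weight change is the maximum treatment-related weight loss during the growth-delay assay.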
# L1210 [9] = experiment: Tested for the ratio of number of survivors / total number after 60 days at the dose of 5.0 mg/kg per injection against murine leukemia L1210 experiment 2; conditions: Mus musculus
# Summary of the method: (§4)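 CD2F1 (Balb/c × DBA/2F1) mice, 18–22 g, randomized and inoculated IP with counted leukemia cells on day 0, then re-randomized. Three IP treatments, dissolved in 0.9% saline and dosed on average cage weight, with dose in mg/kg per injection across a full toxic-to-ineffective range. Median life span and %T/C were recorded. Survivors at 60 days were counted as cured and excluded from %T/C.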
# L1210 [10] = experiment: Tested for median life span against solid tumor L1210 leukemia at 6.0 mg/kg per injection in experiment 1; conditions: Mus musculus
# Summary of the method: (§5)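 CD2F1 mice weighing 18–22 g were inoculated IP with leukemia cells on day 0. Compounds in 0.9% saline were given IP in three injections, dosed by average cage weight, over a dose range from toxic to ineffective. Median life span was recorded, with cause of death assessed at necropsy and 60-day survivors counted as cured.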
# L1210 [11] = experiment: Tested for the ratio of number of survivors / total number after 60 days at the dose of 10 mg/kg per injection against murine L1210 Pt-resistant leukemia in experiment 2; conditions: Mus musculus; summary of the method: as §4
# L1210 [12] = experiment: Tested for median life span against solid tumor L1210 leukemia at 4.0 mg/kg per injection in experiment 1; conditions: Mus musculus; summary of the method: as §5
# Mus musculus [13] = experiment: Tested for net cell kill tumor burden reduction during therapy at the dose 9.0 mg/kg in B16 melanoma; design: dose 9 mg/kg
# Summary of the method: (§6)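 Solid tumor growth delay assay; B16 melanoma and M5076 sarcoma were run in B6C3F1 (C57BL/6 × C3HF1) mice of 18–22 g. Tumor fragments were implanted SC on day 0, then drug in 0.9% saline was given IP on days 1, 5, 9 or days 3, 7, 11, mg/kg per injection. T − C is the difference in days for treated and control tumors to reach 750 mg. Net log cell kill is tumor burden reduction during therapy. Cured mice were excluded.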
# Mus musculus [14] = experiment: Tested for the ratio of treated and control tumor to reach 750 mg against murine solid tumor M5076 sarcoma 9.0 mg/kg per injection; summary of the method: as §6
# L1210 [15] = experiment: Tested for the ratio of number of survivors / total number after 60 days at the dose of 6.0 mg/kg per injection against murine L1210 Pt-resistant leukemia; conditions: Mus musculus; summary of the method: as §4
# L1210 [16] = experiment: Tested for the ratio of treated and control against solid tumor murine L1210 Pt-resistant leukemia 10 mg/kg per injection in experiment 2; T/C; conditions: Mus musculus; summary of the method: as §2
# L1210 [17] = experiment: Tested for in vivo weight change against murine L1210 leukemia at the dose of 10 mg/kg per injection in experiment 2; conditions: Mus musculus; summary of the method: as §1
# L1210 [18] = experiment: Tested for the ratio of treated and control against solid tumor murine L1210 leukemia 2.5 mg/kg per injection in experiment 2; T/C; conditions: Mus musculus; summary of the method: as §2
# L1210 [19] = experiment: Tested for the ratio of number of survivors / total number after 60 days at the dose of 2.5 mg/kg per injection against murine leukemia L1210 experiment 2; conditions: Mus musculus; summary of the method: as §4
# L1210 [20] = experiment: Tested for in vivo weight change against murine L1210 leukemia at the dose of 3.0 mg/kg per injection in experiment 1; conditions: Mus musculus; summary of the method: as §1
# L1210 [21] = experiment: Tested for the ratio of number of survivors / total number after 60 days at the dose of 3.0 mg/kg per injection against murine L1210 Pt-resistant leukemia in experiment 1; conditions: Mus musculus; summary of the method: as §4
# Mus musculus [22] = experiment: Tested for the ratio of treated and control against solid tumor murine P388 leukemia 2.3 mg/kg per injection in experiment 2; T/C; summary of the method: as §2
# L1210 [23] = experiment: Tested for the ratio of number of survivors / total number after 60 days at the dose of 3.0 mg/kg per injection against murine leukemia L1210 experiment 1; conditions: Mus musculus; summary of the method: as §4
# Mus musculus [24] = experiment: Tested for median life span against solid tumor P388 leukemia at 3.7 mg/kg per injection in experiment 2; summary of the method: as §2
# L1210 [25] = experiment: Tested for in vivo weight change against murine L1210 leukemia at the dose of 1.6 mg/kg per injection in experiment 2; conditions: Mus musculus; summary of the method: as §1
# Mus musculus [26] = experiment: Tested for in vivo weight change against murine M5076 sarcoma at the dose of 4.0 mg/kg per injection; summary of the method: as §3
# M5076 = experiment: Tested for net cell kill tumor burden reduction during therapy at the dose 4.0 mg/kg in M5076 sarcoma; design: dose 4 mg/kg; conditions: Mus musculus
# L1210 [27] = experiment: Tested for the ratio of number of survivors / total number after 60 days at the dose of 1.6 mg/kg per injection against murine L1210 Pt-resistant leukemia in experiment 2; conditions: Mus musculus; summary of the method: as §4
# Mus musculus [28] = experiment: Tested for median life span against solid tumor P388 Pt-resistant leukemia at 3.7 mg/kg per injection; summary of the method: as §2
# L1210 [29] = experiment: Tested for the ratio of treated and control against solid tumor murine L1210 Pt-resistant leukemia 3.0 mg/kg per injection in experiment 1;T/C; conditions: Mus musculus; summary of the method: as §2
# Mus musculus [30] = experiment: Tested for in vivo weight change against murine P388 leukemia at the dose of 3.7 mg/kg per injection in experiment 2; summary of the method: as §1
# L1210 [31] = experiment: Tested for in vivo weight change against murine L1210 leukemia at the dose of 1.5 mg/kg per injection in experiment 1; conditions: Mus musculus; summary of the method: as §1
# L1210 [32] = experiment: Tested for the ratio of number of survivors / total number after 60 days at the dose of 1.6 mg/kg per injection against murine leukemia L1210 experiment 2; conditions: Mus musculus; summary of the method: as §4
substance,measurement,setting,value
CISPLATIN,Weight change,Mus musculus [1],1 g
same,Ratio,L1210 [2],199%
same,Weight change,L1210 [3],1 g
same,Ratio,L1210 [4],109%
same,Ratio,L1210 [5],118%
same,Ratio,L1210 [6],184%
same,T/C,Mus musculus [7],132%
same,Weight change,Mus musculus [8],-4.5 g
same,Survivors,L1210 [9],0
same,MLS,L1210 [10],18.5 days
same,Survivors,L1210 [11],0
same,MLS,L1210 [12],19.5 days
same,Log net cell kill,Mus musculus [13],-0.4
same,T-C,Mus musculus [14],15.9 days
same,Survivors,L1210 [15],0
same,Ratio,L1210 [16],120%
same,Weight change,L1210 [17],-3.3 g
"[Pt(cis-1,4-dach)CL2]",Ratio,L1210 [18],242%
same,60-day survivors,L1210 [19],1
same,Weight change,L1210 [20],-4.8 g
same,60-day survivors,L1210 [21],2
same,T/C,Mus musculus [22],225%
same,60-day survivors,L1210 [23],1
same,MLS,Mus musculus [24],26 days
same,Weight change,L1210 [25],0.9 g
same,Weight change,Mus musculus [26],-5.5 g
same,Log net cell kill,M5076,0.6
same,60-day survivors,L1210 [27],1
same,MLS,Mus musculus [28],25.8 days
same,Ratio,L1210 [29],167%
same,Weight change,Mus musculus [30],-6 g
same,Weight change,L1210 [31],0.6 g
same,60-day survivors,L1210 [32],0
